Results on 2 compounds are retold here after ChEMBL document CHEMBL4433206, “Novel Lysine-Based Thioureas as Mechanism-Based Inhibitors of Sirtuin 2 (SIRT2) with Anticancer Activity in a Colorectal Cancer Murine Model” (J Med Chem, 2019).

In data set [1] the test system is HCT-116. Description: Antitumor activity against human HCT116 cells harboring KRAS G13D mutant xenografted in NSG mouse assessed as tumor growth inhibition by measuring reduction in tumor volume at 25 mg/kg, ip administered daily for 12 days and measured daily during compound dosing. The class given is functional, organism-based. Put shortly:
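NSG mice, female and male, about 4–8 weeks old, were implanted with 1 × 10⁶ HCT116 cells on both sides of the abdomen. Tumours grew 3–5 days until visible. Compound was given ip daily for 12 days in vehicle containing 10% DMSO and 10% Kolliphor EL (dosing solution 10 mg/mL); control mice received vehicle. Tumour volume was measured daily; tumours were excised and weighed on the last day. Unpaired two-tailed t-test.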
A general note: A xenograft is tissue or cells of one species grown in another, often human tumour cells in immunodeficient mice.

The test system of data set [2] is MDA-MB-231. Description: Potency index, ratio of TM GI50 to compound GI50 for growth inhibition of human MDA-MB-231 cells. The class given is functional.
The test system of data set [3] is CCD-841CoN. The experiment in a line: Growth inhibition of human CCD-841-CoN cells after 72 hrs by CellTiter-Blue assay. The class given is cell-based. In outline: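 3000 cells/well seeded, 20 h at 37 °C. Inhibitor added at final 1–100 μM, then 72 h at 37 °C. Viability read by CellTiter-Blue after 4 h at 37 °C, fluorescence 560 nm excitation/590 nm emission. GI50 derived.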
For orientation: Alamar Blue is a resazurin reagent that responds to reducing activity.

In data set [4] the test system is A549. The experiment in a line: Potency index, ratio of TM GI50 to compound GI50 for growth inhibition of human A549 cells. The class given is functional.

Each structure is given as a SMILES string. Activity calls are given as the source filed them. The rule behind the calls is not given here.

Regarding `CCCCCCCCNC(=S)NCCCC[C@H](NC(=O)OCc1ccccc1)C(=O)Nc1ccccc1`, in data set [1], the TGI entry was “inactive”.

For the compound `CCCCCCCCCCNC(=S)NCCCC[C@H](NC(=O)OCc1ccccc1)C(=O)Nc1ccccc1`, the RatioGI50 in data set [2] and in data set [4] was 2 throughout. Besides, it took 47.4 µM to inhibit growth in data set [3] by half (GI50).
